Screens (PubChem)
Only some compounds are listed: those with a hit (about 2% of all), similar ones and a draw of the others.
PLC-gamma1 inh = inhibitors of human phospholipase C gamma1; P19174; purified PLC-gamma1, fluorogenic substrate, fluorescence; inhibition, % at 12.2 µM; 370,000 tested, 0.84% active
VIM-2 inhibitor = blocks Pseudomonas aeruginosa VIM-2 metallo-beta-lactamase; purified VIM-2, nitrocefin hydrolysis, epi-absorbance fluorescence; 290,000 tested, 0.89% active; AID 1527; inhibition, % at 5.6 µM;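 active means inhibition above the mean of all tested compounds plus 3 SD, cutoff set per screening run, cut at about 7.5% in these data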;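 further: red hydrolysis product quenches plate fluorescence so inhibitors raise well fluorescence; 0% = enzyme with DMSO and 100% = DMSO without enzyme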
PvdQ inh = blocks Pseudomonas aeruginosa PvdQ acylase activity. purified PvdQ acylase, fluorescence plate reader. inhibition, % at 10 µM. 340,000 tested, 0.063% active; in the data active means inhibition above about 30%, passing the limit was not always enough;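 further: 0% = vehicle neutral wells and 100% = reference inhibitor wells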
IMP-1 inh = inhibitors of Pseudomonas aeruginosa IMP-1 metallo-beta-lactamase. inhibition, % at 5.6 µM. AID 1556. purified IMP-1, nitrocefin hydrolysis, epi-absorbance fluorescence. 290,000 tested, 0.45% active;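 active means inhibition above the mean plus 3 SD of all compounds in the same screening run, cut at about 4.5% in these data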;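 further: 0% = IMP-1 with DMSO and 100% = DMSO wells lacking enzyme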
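System: Purified recombinant IMP-1 metallo-beta-lactamase enzyme | Measured by: Fluorescence quenching readout, ex 480/em 530 nm | Replication: Singlicate | Incubation: 15 min preincubation plus 25 min reaction at 25 °C | Evaluation: Percent inhibition from optical density relative to buffer-blank wells | Benchmarks: DMSO with and without IMP-1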
PLC-beta3 inh = blocks human PLC-beta3 enzyme activity; Purified PLC-beta3, fluorogenic substrate, fluorescence; inhibition, % at 12.2 µM; 370,000 tested, 0.18% active; AID 720704; in the data active means inhibition above about 11%;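 further: 0% = median of compound wells on plate and 100% = full blocker control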
PLCgamma1 ctr = counter-screen for PLC-beta3 inhibitors: inhibitors of human PLC-gamma1. shares compounds with PLC-gamma1 inh. purified PLC-gamma1, fluorogenic substrate, fluorescence. inhibition, % at 12.3 µM. 3,300 tested, 3.1% active. AID 743258
PLCb3 confirm = human PLC-beta3 inhibition, confirmation; AID 743261; shares compounds with PLC-gamma1 inh; purified PLC-beta3, fluorogenic substrate fluorescence; 3,300 tested, 1% active; inhibition, % at 12.3 µM; in the data active means inhibition above about 11%
The depositor's hits bear a star; i = inactive; / = no result given. Unless noted, no stated cut-off is given here; in the data, active means inhibition above about 9.5%; inactive means the rest.

SMILES	PLC-gamma1 inh	VIM-2 inhibitor	PvdQ inh	IMP-1 inh	PLC-beta3 inh	PLCgamma1 ctr	PLCb3 confirm
CC[C@@H](CCC(=O)N(c1ccccc1)c1ccccc1)c1ccc(C)cc1	-0.3	/	/	/	0.9	/	/
C/C(CC(=O)NC1CCCC1)=N\NC(=O)c1ccc([N+](=O)[O-])c(Cl)c1	14.4*	-2.9	-0.9	-1.8	8.2	-5.7	-2.9
CCn1nc(C)c(/C=N/NC(=S)Nc2ccc(Cl)cc2Cl)c1C	4.3	-3.6	-5.8	-1.0	11.5*	-2.2	-2.5
COc1ccc(N2CCN(CCNC(=O)c3ccc(NC(=O)C4CCCO4)cc3)CC2)cc1 (stereo unspecified)	10.5*	0.6	8.0	-1.0	4.7	4.4	1.5
Cc1cc(C(=O)OCC(=O)c2cccc([N+](=O)[O-])c2)c2ccccc2n1	8.7	-1.6	2.6	-1.8	13.7*	-6.3	-2.4
COc1ccc(N2CCN(CCCNC(=O)CCc3cccc(Cl)c3)CC2)cc1	-1.6	/	/	/	2.0	/	/
COC(=O)c1cc(-c2cccc3c2sc2ccccc23)c(=O)n2c1CCC2	41.3*	/	/	/	-5.2	-34.9	-28.5
CCCCN(C(=O)c1ccc(OC)c([N+](=O)[O-])c1)c1c(N)n(CCC)c(=O)[nH]c1=O	-1.4	-1.5	-3.8	-4.6	-5.5	/	/
CCOC(=O)N1CCN(CCC(=O)Nc2ccc(C)cc2)CC1	10.9*	-2.9	-6.3	-1.2	1.4	-0.1	-1.6
CCOC(=O)c1c(-c2ccccc2)oc2ccc(OC(C)C(=O)O)cc12 (stereo unspecified)	i	-0.8	-1.4	-2.6	i	/	/
CC(C)NC(=O)c1ccccc1NS(=O)(=O)c1ccc(Br)s1	-1.1	-2.8	-4.3	-0.2	-4.2	/	/
Cc1cc(Nc2ccc(Br)cc2)n2nc(C)nc2n1	-2.3	4.7	-9.7	-2.7	-3.9	/	/
O=[N+]([O-])c1ccc(-c2cnc3ccccc3n2)cc1	-5.3	-1.2	-11.7	-2.7	-5.7	/	/
CCOc1ccccc1C(=O)Nc1nnc(SCC(=O)N2CCCC2)s1	-2.2	/	/	/	-3.5	/	/
Cc1cc(C)nc(SCc2nnc(SCC(=O)Nc3nc(-c4ccccc4)cs3)n2-c2ccccc2)n1	11.4*	-0.1	-8.5	-2.6	6.8	-2.8	0.1
CC(=O)Nc1ccc(SC[C@H](Cc2ccccc2)N2CC[C@@H](C(C)(C)C)CCC2=O)cc1	11.2*	/	-6.3	/	3.2	3.1	3.5
Cc1ccc(-n2ncc(C(=O)Nc3cc(Cl)ccc3Cl)c2C2CCNCC2)cc1	-0.6	-1.2	-8.9	-1.4	-1.6	/	/
O=C(CN(c1ccccc1Cl)S(=O)(=O)c1ccccc1)NC1CC2CCC1C2 (stereo unspecified)	5.6	/	/	/	14.0*	-2.8	-50.7
Cc1cccc(C)c1-n1ncc(C(=O)NC2CCCC2)c1C1CCNCC1	15.2*	-0.7	-5.2	-4.9	2.4	0.3	6.2
O=C(O)CCNC(=O)c1ccc(Br)o1	12.1*	-3.7	-11.5	-3.0	5.7	-6.2	-3.8
Cc1ccc(S(=O)(=O)NC(=O)NN2CC3CCCC3C2)cc1 (stereo unspecified)	2.2	-2.2	-13.7	-3.1	0.2	/	/
S=C(NC1CCCCC1)N1CCc2ccccc2C1	9.9*	-2.5	-13.2	-4.5	3.3	-6.0	-1.1
O=C(c1ccncc1)N1CC[C@H]2[C@H](CCCN2Cc2ccccc2)C1	1.9	/	/	/	3.3	/	/
N#CC(c1ccc(Cl)cc1)c1ccc(Cl)nn1 (stereo unspecified)	8.2	-3.4	80.0*	-3.4	11.7*	-3.6	-0.6
OCC1OC(n2cnc3c(=S)nc[nH]c32)CC1O (stereo unspecified)	10.1*	/	-5.1	/	0.1	-3.0	1.6
SMILES	PLC-gamma1 inh	VIM-2 inhibitor	PvdQ inh	IMP-1 inh	PLC-beta3 inh	PLCgamma1 ctr	PLCb3 confirm
O=C(O)CCc1nc(-c2ccccc2)no1	2.6	-4.2	-6.4	-4.7	6.3	/	/
COC(=O)C1=C(C)N(Cc2ccccc2C(F)(F)F)C(=NCC2CC2)NC1c1cccc(F)c1 (stereo unspecified)	3.0	/	/	/	3.9	/	/
C/C(=N\NC(=O)c1nnn(-c2nonc2N)c1CSc1ccc(C)cc1)c1cccs1	10.1*	/	/	/	0.5	-10.8	-6.3
Cc1ccc(O)c(C(C)c2c[nH]c3ccccc23)c1 (stereo unspecified)	-1.0	/	/	/	-1.0	/	/
Cc1ccc(C(C(=O)NC2CCCCC2)N(Cc2ccccc2)C(=O)Cc2c[nH]c3ccccc23)o1 (stereo unspecified)	9.3	-3.0	-19.4	-4.0	4.9	/	/
CCOC(=O)N1C(=O)C[C@](Sc2ccc(OC)cc2)(C(=O)N2CCN(c3ncccn3)CC2)[C@H]1c1ccc(OC)cc1	-3.3	/	/	/	-1.6	/	/
CC1CCC2(CC1)CCN(CCCOC(=O)Nc1cccc(C(F)(F)F)c1)C2=O (stereo unspecified)	-1.6	/	/	/	-1.7	/	/
O=C(CSc1ccccc1)N(c1ccc(Br)cc1)c1nccs1	14.3*	1.3	-11.9	-1.1	5.5	-0.8	-1.5
COc1ccc(CN2CCN(c3ccccn3)CC2)c(OC)c1	10.0*	-4.1	-9.4	-2.9	3.5	-7.6	-0.3
Nn1c(SCC(=O)Nc2ccc(OCc3ccccc3)cc2)nnc1-c1cc(-c2ccccc2)n[nH]1	4.8	/	/	/	3.3	/	/
CCOc1ccc(C(=O)Oc2cc(C)[nH]c(=O)c2[N+](=O)[O-])cc1	4.5	-1.1	-2.6	-2.6	3.4	/	/
CCOC(=O)CC1(CCc2ccccc2)Oc2ccccc2N1S(=O)(=O)c1ccc(C)cc1 (stereo unspecified)	11.9*	/	/	/	5.2	-1.8	-0.1
Cc1cc(O)cc(=O)n1-c1cccc(C(F)(F)F)c1	-1.8	/	/	/	-2.5	/	/
Cc1ccc(S(=O)(=O)N2c3ccc(F)cc3C[C@H]2CSc2ccccc2)cc1	2.6	/	/	/	0.7	/	/
O=C(Nc1nc2ncccn2c1-c1ccc(F)cc1)c1ccc(F)cc1	-170.9	/	/	/	-236.6	/	/
CC1=C(C(=O)Nc2ccccn2)C(c2ccc(Br)cc2)NC(=S)N1 (stereo unspecified)	14.9*	-0.7	-9.6	-2.2	5.1	-2.1	-2.1
Cc1ccc(S(=O)(=O)N2CCC(=O)N(C(COCc3cccc(C)c3)C(C)C)CC2)cc1 (stereo unspecified)	10.8*	-1.0	-11.5	-2.4	2.2	2.5	2.3
COC(=O)c1cc2c(c3c4cc(OC)ccc4n(S(=O)(=O)c4ccc(F)cc4)c13)C(=O)N(Cc1ccccc1)C2	-66.3	/	/	/	-83.7	/	/
O=C(c1cccc(S(=O)(=O)N2CCOCC2)c1)N(CCO)Cc1ccccc1	10.2*	-1.1	0.4	-0.2	0.2	-4.8	-1.3
COC(=O)CC#C[C@H](C)[C@@H](NS(=O)(=O)c1ccc(C)cc1)C1CCCCC1	-1.3	/	/	/	0.5	/	/
COC(=O)[C@]12C[C@H](CC(=O)N3CCCC3)C(=O)N(CCC3=CCCCC3)C1=C[C@H](C(C)C)O[C@@H]2C1CC1	3.8	/	/	/	-5.5	/	/
